From ChEMBL document CHEMBL1932969, “Acyl derivatives of boswellic acids as inhibitors of NF-κB and STATs” (Bioorg Med Chem Lett, 2012)
pIC50: −log10 of the molar value. Activity calls are given as the source filed them. The calls are words filed in the database; no cut-off is given here.

How the values were obtained:
[1] = tested on: DU-145; test: Anticancer activity against human DU145 cells assessed as growth inhibition at 50 uM after 48 hrs by SRB assay; assay type: functional; conditions: DU-145, 48 h, read-out: GI
Procedure, shortened: (§1)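 Cells exposed to test compounds at 50 µM for 48 h. Read-out is percent growth inhibition, with SEM given. 5-Fluorouracil and adriamycin serve as reference agents.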

[2] = tested on: HL-60; test: Induction of apoptosis in p53-deficient human HL60 cells assessed as apoptotic cells at 50 uM after 6 hrs by FITC-conjugated annexinV/PI-based flow cytometric analysis (reference value: 5 %); assay type: functional
Procedure, shortened: (§2)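 HL-60 cells incubated with each analog at 50 µM for 6 h, stained with annexin V-FITC/propidium iodide and analysed by flow cytometry. Lower right quadrant is apoptotic, upper right post-apoptotic, upper left necrotic. Three experiments, with representative dot plots shown.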

[3] = tested on: HL-60; test: Inhibition of STAT3beta protein expression in p53-deficient human HL60 cells at 20 to 50 uM after 6 hrs by Western blot analysis; assay type: cell-based
[4] = tested on: PC-3; test: Anticancer activity against human PC3 cells assessed as growth inhibition at 50 uM after 48 hrs by SRB assay; assay type: functional; conditions: PC-3, 48 h, read-out: GI; procedure, shortened: as §1
[5] = tested on: HL-60; test: Anticancer activity against human HL60 cells after 48 hrs by MTT assay; assay type: functional, cell-based; conditions: HL-60, 48 h
Procedure, shortened: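 Cell proliferation measured by MTT. Cells are incubated with each analog for 48 h at the indicated concentrations, then MTT reduction is read as an index of viability. OD of the untreated control is taken as 100% viability, and IC50 is derived from this.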

[6] = target: T1, Signal transducer and activator of transcription 6 (Homo sapiens) (UniProt P42226); test: Inhibition of STAT6 protein expression in p53-deficient human HL60 cells at 20 to 50 uM after 6 hrs by Western blot analysis; assay type: cell-based; conditions: HL-60
T1 sequence (whole entry): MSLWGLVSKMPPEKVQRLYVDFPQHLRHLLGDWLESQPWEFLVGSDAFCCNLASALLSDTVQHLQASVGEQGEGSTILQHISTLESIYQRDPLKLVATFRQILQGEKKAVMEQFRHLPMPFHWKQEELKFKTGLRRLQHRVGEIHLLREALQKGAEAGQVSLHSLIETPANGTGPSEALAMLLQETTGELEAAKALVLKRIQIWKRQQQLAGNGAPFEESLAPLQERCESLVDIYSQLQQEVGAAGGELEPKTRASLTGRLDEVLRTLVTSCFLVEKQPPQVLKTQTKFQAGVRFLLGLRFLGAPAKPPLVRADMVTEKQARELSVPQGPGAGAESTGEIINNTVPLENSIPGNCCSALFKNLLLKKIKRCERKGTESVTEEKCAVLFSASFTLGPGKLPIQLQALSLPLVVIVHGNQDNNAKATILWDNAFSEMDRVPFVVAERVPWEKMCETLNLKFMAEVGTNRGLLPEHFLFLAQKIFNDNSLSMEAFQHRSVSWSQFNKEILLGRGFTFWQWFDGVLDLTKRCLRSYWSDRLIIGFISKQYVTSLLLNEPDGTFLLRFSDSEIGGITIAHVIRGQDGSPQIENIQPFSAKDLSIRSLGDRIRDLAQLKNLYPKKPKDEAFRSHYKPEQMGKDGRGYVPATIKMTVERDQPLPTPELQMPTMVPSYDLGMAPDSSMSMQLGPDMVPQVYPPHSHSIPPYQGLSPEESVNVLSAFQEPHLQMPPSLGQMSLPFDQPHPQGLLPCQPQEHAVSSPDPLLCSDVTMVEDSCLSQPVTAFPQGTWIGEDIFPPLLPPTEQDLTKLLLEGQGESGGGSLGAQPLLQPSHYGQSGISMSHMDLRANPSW

[7] = target: Signal transducer and activator of transcription 3 (Homo sapiens) (UniProt P40763); test: Inhibition of STAT3 Ser727 phosphorylation in p53-deficient human HL60 cells at 20 to 50 uM after 6 hrs by Western blot analysis; assay type: cell-based; conditions: HL-60
Signal transducer and activator of transcription 3 (Homo sapiens), sequence (P40763 whole entry): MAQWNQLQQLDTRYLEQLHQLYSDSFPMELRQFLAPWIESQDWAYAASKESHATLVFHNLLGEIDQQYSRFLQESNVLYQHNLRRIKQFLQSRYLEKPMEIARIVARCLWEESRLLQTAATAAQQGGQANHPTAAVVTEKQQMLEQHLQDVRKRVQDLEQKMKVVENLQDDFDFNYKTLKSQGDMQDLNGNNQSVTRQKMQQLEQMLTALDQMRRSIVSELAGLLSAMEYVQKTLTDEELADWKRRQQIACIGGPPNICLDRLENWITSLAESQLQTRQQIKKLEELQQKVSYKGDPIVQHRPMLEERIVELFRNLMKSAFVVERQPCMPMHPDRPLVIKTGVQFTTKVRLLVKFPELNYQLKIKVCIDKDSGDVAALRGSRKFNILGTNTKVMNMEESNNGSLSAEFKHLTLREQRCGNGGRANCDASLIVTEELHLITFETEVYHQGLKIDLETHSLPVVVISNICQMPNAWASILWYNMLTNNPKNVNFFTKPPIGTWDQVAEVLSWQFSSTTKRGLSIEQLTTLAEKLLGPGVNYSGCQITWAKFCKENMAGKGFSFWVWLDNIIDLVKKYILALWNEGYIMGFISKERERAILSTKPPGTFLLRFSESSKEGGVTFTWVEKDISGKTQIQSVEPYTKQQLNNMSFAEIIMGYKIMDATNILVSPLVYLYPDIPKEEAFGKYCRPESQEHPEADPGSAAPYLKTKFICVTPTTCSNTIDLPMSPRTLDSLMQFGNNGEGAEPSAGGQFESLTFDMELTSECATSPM

[8] = tested on: HL-60; test: Inhibition of STAT3alpha protein expression in p53-deficient human HL60 cells at 20 to 50 uM after 6 hrs by Western blot analysis; assay type: cell-based
[9] = tested on: HL-60; test: Inhibition of NF-kappaB p50 subunit protein expression in p53-deficient human HL60 cells at 50 uM after 6 hrs by Western blot analysis; assay type: cell-based
Procedure, shortened: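 HL-60 cells treated with or without compound (20 and 50 µM) for 6 h. Total cell lysates (70 µg protein) are run on 10% SDS–PAGE and immunoblotted for NF-κB p50 and p65.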

[10] = tested on: HL-60; test: Induction of apoptosis in p53-deficient human HL60 cells at 50 uM after 6 hrs by FITC-conjugated annexinV/PI-based flow cytometric analysis; assay type: functional; procedure, shortened: as §2
[11] = tested on: HL-60; test: Induction of necrosis in p53-deficient human HL60 cells at 50 uM after 6 hrs by FITC-conjugated annexinV/PI-based flow cytometric analysis; assay type: functional, cell-based; procedure, shortened: as §2
[12] = target: Signal transducer and activator of transcription 3 (Homo sapiens) (UniProt P40763); test: Inhibition of STAT3 Thr705 phosphorylation in p53-deficient human HL60 cells at 20 to 50 uM after 6 hrs by Western blot analysis; assay type: cell-based; conditions: HL-60

With `CCCC(=O)O[C@@H]1CC[C@@]2(C)[C@@H](CC[C@]3(C)[C@@H]2C(=O)C=C2[C@@H]4[C@@H](C)[C@H](C)CC[C@]4(C)CC[C@]23C)[C@@]1(C)C(=O)O` the inhibition of growth at 50 µM [1] was 93%, the Activity [2] was 32% and the inhibition [3] was “Active”. The inhibition of growth at 50 µM [4] was 96%, the pIC50 [5] was 4.96 and the inhibition [6] was “Active”. For the same compound, the inhibition [7] was “Active”, the inhibition [8] was “Active” and the inhibition [9] was “Active”. For the same compound, the Activity [10] was 80%, the Activity [11] was “inactive” and the inhibition [12] was “Active”.
